This is an account of results in ChEMBL document CHEMBL3085765, “The synthesis, antiviral, cytostatic and cytotoxic evaluation of a new series of acyclonucleotide analogues with a 1,2,3-triazole linker” (Eur J Med Chem, 2013).

Each structure is given as a SMILES string. pEC50, pIC50: −log10 of the molar value.

Assay [1] deals with CCRF-CEM. The experiment in a line: Cytostatic activity against human CEM cells after 3 days by coulter ZI particle counting analysis. Format: functional, cell-based. The settings on record: 72 h. The method, boiled down:
(§1)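 Cells seeded in 96-well plates and grown with or without serial dilutions of compound, 2 days for L1210 and 3 days for CEM and HeLa. IC50 taken as concentration inhibiting cell proliferation by 50%.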

Assay [2] deals with L1210. The experiment in a line: Cytostatic activity against mouse L1210 cells after 2 days by coulter ZI particle counting analysis. Format: functional, cell-based. Conditions: L1210, 48 h. An outline of the steps:
as §1

Assay [3] concerns HeLa. The experiment in a line: Cytostatic activity against human HeLa cells after 3 days by coulter ZI particle counting analysis. Format: functional, cell-based. Conditions: 72 h. The method, boiled down:
as §1

In assay [4] the test system is Human alphaherpesvirus 2. Briefly: Antiviral activity against Herpes simplex virus 2 G infected in human HEL cells assessed as inhibition of virus-induced cytopathicity. Conditions: Human alphaherpesvirus 2, strain G. Format: functional, organism-based. The method, boiled down:
(§2)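 Confluent monolayers (HEL for HSV-1 KOS and HSV-2 G; CRFK for feline herpes virus) in 96-well plates inoculated with 100 CCID50 of virus in presence of varying compound concentrations (100, 20, 4, … μM). Cytopathicity scored when complete in untreated infected controls; EC50 = concentration inhibiting virus-induced cytopathicity by 50%.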
(In general: Cytopathic effects are the visible damage that an infection or toxin causes in cultured cells.)

The test system of assay [5] is Felid alphaherpesvirus 1. The experiment in a line: Antiviral activity against Feline herpesvirus infected in cat CRFK cells assessed as inhibition of virus-induced cytopathicity. The settings on record: Felid alphaherpesvirus 1, CRFK. Format: functional, organism-based. An outline of the steps:
as §2

Assay [6] relates to Human alphaherpesvirus 1. Briefly: Antiviral activity against Herpes simplex virus 1 KOS infected in human HEL cells assessed as inhibition of virus-induced cytopathicity. Conditions: Human alphaherpesvirus 1, KOS. Format: functional, organism-based. An outline of the steps:
as §2

In general, pIC50 refers to the negative decadic logarithm of the IC50, by convention in mol/L. Read a low pIC50 as a large IC50. `CCOP(=O)(OCC)C(O)Cn1cc(Cn2ccccc2=O)nn1` (centres undefined): the pIC50 in assay [1], in assay [2] and in assay [3] was under 3.70 in each case.

For the compound `CCOP(=O)(CC(O)Cn1cc(Cn2cnc3c2c(=O)n(C)c(=O)n3C)nn1)OCC` (centres undefined), the pIC50 in assay [1], in assay [2] and in assay [3] was under 3.70 each time.

On to `CCOP(=O)(CCCCn1cc(Cn2cnc3c(N)ncnc32)nn1)OCC`, for which the pIC50 in assay [1], in assay [2] and in assay [3] was under 3.70 each time.

Consider `CCOP(=O)(OCC)C(O)CCn1cc(Cn2c(Cl)nc3c2c(=O)n(C)c(=O)n3C)nn1` (centres undefined), for which the pIC50 in assay [1], in assay [2] and in assay [3] was under 3.70 in each case.

Consider `CCOP(=O)(CC(O)Cn1cc(Cn2cnc3cc(C)c(C)cc32)nn1)OCC` (centres undefined), for which the negative-log IC50 (pIC50) in assay [1] was 4.11; in assay [2], under 3.70; in assay [3], at most 3.82.

Broadly, the pEC50 is the EC50 on a negative log10 scale, so that one unit is a factor of ten. Take `CCOP(=O)(CCCn1cc(Cn2ccc(=O)n(C(=O)c3ccccc3)c2=O)nn1)OCC`: the pIC50 in assay [1], in assay [2] and in assay [3] was under 3.70 in each case. Moreover, the pEC50 in assay [4], in assay [5] and in assay [6] was under 3.70 in each case.

As to `Cn1c(=O)c2c(ncn2Cc2cn(CC(O)P(=O)(O)O)nn2)n(C)c1=O` (centres undefined), the pIC50 in assay [1], in assay [2] and in assay [3] was under 3.70 in each case.

Consider `CCOP(=O)(CCCn1cc(Cn2c(=O)n(C(=O)c3ccccc3)c(=O)c3ccccc32)nn1)OCC`, for which the figures for the negative-log IC50 (pIC50) in assay [1], in assay [2] and in assay [3] were 4.36, under 3.70 and 3.89, respectively. The negative-log EC50 (pEC50) was 4.77 in assay [4], 4.62 in assay [5] and 4.77 in assay [6].

`CCOP(=O)(OCC)C(O)Cn1cc(Cn2cc(C(C)=O)c3ccccc32)nn1` (centres undefined): the figures for the pIC50 in assay [1], in assay [2] and in assay [3] were 4.68, under 3.70 and under 3.70, respectively.

In the case of `CCOP(=O)(CC(O)Cn1cc(Cn2ncc(=O)[nH]c2=O)nn1)OCC` (centres undefined), the pIC50 in assay [1], in assay [2] and in assay [3] was under 3.70 throughout.

On to `CCOP(=O)(CCn1cc(Cn2c(=O)c3c(ncn3C)n(C)c2=O)nn1)OCC`, for which the pIC50 is under 3.70 in assay [1], under 3.70 in assay [2] and 3.80 in assay [3].

On to `CCOP(=O)(Cn1cc(Cn2ncc(=O)[nH]c2=O)nn1)OCC`, for which the pIC50 in assay [1], in assay [2] and in assay [3] was under 3.70 throughout.

Turning to `CCOP(=O)(CCCn1cc(Cn2c(Cl)nc3c2c(=O)n(C)c(=O)n3C)nn1)OCC`, the pIC50 in assay [1], in assay [2] and in assay [3] was under 3.70 throughout.

Regarding `CCOP(=O)(OCC)C(O)Cn1cc(Cn2ncc(=O)[nH]c2=O)nn1` (centres undefined), the pIC50 in assay [1], in assay [2] and in assay [3] was under 3.70 throughout.

Consider `CCOP(=O)(CCCn1cc(Cn2c(=O)c3c(ncn3C)n(C)c2=O)nn1)OCC`, for which the pIC50 in assay [1], in assay [2] and in assay [3] was under 3.70 each time.

As for `CCOP(=O)(CC(O)Cn1cc(Cn2c(=O)n(C(=O)c3ccccc3)c(=O)c3ccccc32)nn1)OCC` (centres undefined), the pIC50 in assay [1] was 4.14; in assay [2], under 3.70; in assay [3], under 3.70.
